19 molecules from ChEMBL document CHEMBL1123086, “8-Substituted guanosine and 2'-deoxyguanosine derivatives as potential inducers of the differentiation of Friend erythroleukemia cells” (1985) can be followed below.

The subject of assay [1] is Friend leukemia cell line. In words: Inhibitory activity against cellular differentiation in Friend erythroleukemia cells as percentage of benzidine - positive cells. Format: functional, Mus musculus. In short, it runs like this: (§1)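 Parental Friend murine erythroleukemia cells in exponential growth, seeded at (7–8) × 10⁴ cells/mL in Dulbecco's modified Eagle's MEM with 15% fetal bovine serum and 2 mM L-glutamine under 10% CO₂. Exposed to graded 2.5-fold concentration increases. On day 6, hemoglobin-containing cells staining blue with acidic 3,3',5,5'-tetramethylbenzidine peroxide were counted cytologically and reported as percent benzidine-positive cells.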

Assay [2] has as its system Friend erythroleukemia cells, HGPRT- (Mus musculus). In words: Inhibitory activity against cellular replication in hypoxanthine-guanine phosphoribosyltransferase (HGPRT-) Friend murine erythroleukemia cells. Particulars: read-out: ID50 (the source's name).
For assay [3], the system named is Friend leukemia cell line. In words: Inhibitory activity against cellular differentiation in Friend erythroleukemia cells as optimal concentration required for maximum activity. Format: functional, Mus musculus. In short, it runs like this: as §1
Assay [4] relates to Friend leukemia cell line. In words: Inhibitory activity against cellular replication in Friend erythroleukemia cells as growth inhibition. Format: functional. Particulars: Mus musculus, read-out: ID50 (the source's name). The gist of the method: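 Exponentially growing parental Friend erythroleukemia cells at (7–8) × 10⁴ cells/mL in DMEM with 15% FBS under 10% CO₂. Incubated with graded 2.5-fold concentration steps. Cell number was counted on day 3 with a particle counter, and percent growth inhibition was calculated from log cell number.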

The structures appear in SMILES notation.

In assay [1], `Nc1nc2c([nH]c(=O)n2[C@H]2C[C@H](O)[C@@H](CO)O2)c(=O)[nH]1` returned a Benzidine positive cells of 62%. In addition, the IC50 in assay [2] and in assay [4] was 0.39 mM throughout. For the same molecule, in assay [3], the Optimal concentration amounted to 0.2 mM.
In the case of `Nc1nc(O)c2nc(N)n([C@@H]3O[C@H](CO)[C@@H](O)[C@H]3O)c2n1`, in assay [1], the Benzidine positive cells was found to be 34%. In addition, the IC50 in assay [2] and in assay [4] was 1.7 mM in each case. In assay [3], the Optimal concentration is recorded as 0.4 mM.
For the molecule `Nc1nc(O)c2nc(S)n([C@@H]3O[C@H](CO)[C@@H](O)[C@H]3O)c2n1`, the Benzidine positive cells in assay [1] is listed as 4%. The IC50 in assay [2] and in assay [4] was 3.5 mM each time. In assay [3], this molecule registered an Optimal concentration of 2 mM.
The molecule `Nc1nc(O)c2nc(Br)n([C@H]3C[C@H](O)[C@@H](CO)O3)c2n1` registered a Benzidine positive cells in assay [1] of 20%. For the same molecule, the IC50 in assay [2] and in assay [4] was above 5 mM each time. This molecule also yielded an Optimal concentration in assay [3] of 7 mM.
`Nc1nc(O)c2nc(OCc3ccccc3)n([C@H]3C[C@H](O)[C@@H](CO)O3)c2n1` showed a Benzidine positive cells in assay [1] of 7%. In addition, the IC50 in assay [2] and in assay [4] was above 5 mM in each case. This molecule yielded an Optimal concentration in assay [3] of 7 mM.
In assay [1], `COc1nc2c(O)nc(N)nc2n1[C@H]1C[C@H](O)[C@@H](CO)O1` showed a Benzidine positive cells of 22%. The IC50 in assay [2] and in assay [4] was above 5 mM throughout. The molecule also had an Optimal concentration in assay [3] of 5 mM.
On to `CNc1nc2c(=O)[nH]c(N)nc2n1[C@@H]1O[C@H](CO)[C@@H](O)[C@H]1O`, for which the Benzidine positive cells in assay [1] turned out to be 42%. Also, the IC50 in assay [2] came out at 4.9 mM; in assay [4] it was 2.9 mM. The Optimal concentration in assay [3] came out at 1 mM.
The corresponding values for `CN(C)c1nc2c(=O)[nH]c(N)nc2n1[C@@H]1O[C@H](CO)[C@@H](O)[C@H]1O` are 68%, above 5 mM, above 5 mM and 5 mM.
In the case of `Nc1nc2c(nc(Br)n2[C@@H]2O[C@H](CO)[C@@H](O)[C@H]2O)c(=O)[nH]1`, the Benzidine positive cells in assay [1] worked out at 6%. Besides, the IC50 in assay [2] and in assay [4] was 5.1 mM in each case. The Optimal concentration in assay [3] is given as 5 mM.
`Nc1nc(O)c2nc(OCc3ccccc3)n(C3O[C@H](CO)[C@@H](O)[C@H]3O)c2n1` (stereo partly specified): in assay [1], the Benzidine positive cells is reported as 4%. Also, the IC50 in assay [2] and in assay [4] was above 8 mM each time. In assay [3], the Optimal concentration is 8 mM.
As for `[N-]=[N+]=Nc1nc2c(O)nc(N)nc2n1C1O[C@H](CO)[C@@H](O)[C@H]1O` (stereo partly specified), in assay [1], the Benzidine positive cells amounted to 12%. The IC50 in assay [2] and in assay [4] was 3.6 mM throughout. In assay [3], this molecule registered an Optimal concentration of 2 mM.
Regarding `COc1nc2c(O)nc(N)nc2n1C1O[C@H](CO)[C@@H](O)[C@H]1O` (stereo partly specified), the Benzidine positive cells in assay [1] is on record as 7%. In addition, the IC50 in assay [2] and in assay [4] was above 8 mM throughout. Further, in assay [3], the Optimal concentration was 8 mM.
`CSc1nc2c(O)nc(N)nc2n1C1O[C@H](CO)[C@@H](O)[C@H]1O` (stereo partly specified) had a Benzidine positive cells in assay [1] of 11%. The IC50 in assay [2] and in assay [4] was above 8 mM each time. Also, in assay [3], the Optimal concentration is 5 mM.
In assay [1], `Nc1nc(O)c2nc(NO)n(C3O[C@H](CO)[C@@H](O)[C@H]3O)c2n1` (stereo partly specified) registered a Benzidine positive cells of 7%. Also, in assay [3], the Optimal concentration is 6 mM. The IC50 in assay [4] is above 5 mM.
As to `CS(=O)(=O)c1nc2c(O)nc(N)nc2n1C1O[C@H](CO)[C@@H](O)[C@H]1O` (stereo partly specified), the Benzidine positive cells in assay [1] is on record as 30%. Further, the values for the IC50 in assay [2] and in assay [4] were 10 mM and 5.4 mM, respectively. Further, in assay [3], the Optimal concentration is reported as 5 mM.
Molecule `Nc1nc2c(nc(O)n2[C@@H]2O[C@H](CO)[C@@H](O)[C@H]2O)c(=O)[nH]1` [8-HYDROXYGUANOSINE] yielded a Benzidine positive cells in assay [1] of 33%. The IC50 in assay [2] and in assay [4] was 8 mM in each case. In addition, the Optimal concentration in assay [3] stood at 5 mM.
In assay [1], `Nc1nc(O)c2ncn([C@H]3C[C@H](O)[C@@H](CO)O3)c2n1` [DEOXYGUANOSINE] displayed a Benzidine positive cells of 0%. Further, the IC50 was found to be 0.49 mM in assay [2] and 0.29 mM in assay [4].
As to `C[S+](C)[O-]` [DIMETHYL SULFOXIDE], in assay [1], the Benzidine positive cells was found to be 70%. Also, in assay [3], the Optimal concentration amounted to 200 mM.
Take `Nc1nc2c(ncn2[C@@H]2O[C@H](CO)[C@@H](O)[C@H]2O)c(=O)[nH]1` [GUANOSINE]: the Benzidine positive cells in assay [1] amounted to 0%. Also, the results for the IC50 in assay [2] and in assay [4] were 7.8 mM and 1.2 mM, respectively.
